The source of these data is ChEMBL document CHEMBL2021841, “The design and synthesis of potent, selective benzodiazepine sulfonamide bombesin receptor subtype 3 (BRS-3) agonists with an increased barrier of atropisomerization” (Bioorg Med Chem, 2012).

One may read the IC50 as the point on the concentration scale where inhibition reaches its midpoint. The low end stands for inhibition by little substance, the high end for a need for much substance. By EC50 is commonly meant the concentration at which the effect is half-maximal. Low readings indicate an effect from little substance, high ones a need for much substance. The term clearance denotes a measure of how efficiently the substance is removed, as volume per time. A high value points to efficient removal. One may read the half-life as the time in which the quantity being followed falls by half. Low values mean fast loss, high ones slow loss. What is called bioavailability is the share of a dose that reaches the circulation, judged against a reference dose that is usually intravenous. A higher bioavailability goes with good availability.

The target in data set [1] is T1, Bombesin receptor subtype-3 (Homo sapiens, UniProt P32247).
T1 sequence (P32247 whole entry): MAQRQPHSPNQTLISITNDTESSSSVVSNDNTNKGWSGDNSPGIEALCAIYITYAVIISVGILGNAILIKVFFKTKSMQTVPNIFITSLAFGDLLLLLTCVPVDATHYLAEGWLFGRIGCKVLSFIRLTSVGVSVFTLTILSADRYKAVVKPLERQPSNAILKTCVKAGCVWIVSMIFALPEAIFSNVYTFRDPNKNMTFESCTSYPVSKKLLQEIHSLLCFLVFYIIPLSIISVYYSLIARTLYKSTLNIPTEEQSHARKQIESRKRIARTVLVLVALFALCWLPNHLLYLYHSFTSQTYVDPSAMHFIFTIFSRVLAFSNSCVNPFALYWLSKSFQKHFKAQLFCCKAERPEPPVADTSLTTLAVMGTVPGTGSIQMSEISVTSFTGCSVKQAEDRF
The data set is described as follows: Displacement of 125I-dY-peptide from human BRS3 expressed in NFAT-CHO cells after 2 hrs by liquid scintillation counting. It is filed as cell-based. (In general: Loss of bound radioactivity is the signal in a displacement assay; it reports binding, not function.)

In data set [2] the target is T1, Bombesin receptor subtype-3. As to the kind of experiment: Agonist activity at human BRS3 expressed in human HEK293AEQ cells measured for 10 mins by aequorin bioluminescence assay. It is filed as functional, cell-based.
The target in data set [3] is T2, Bombesin receptor subtype-3 (Homo sapiens) (UniProt P32247).
T2 sequence (whole entry): T1 sequence (P32247 whole entry)
The data set is described as follows: Agonist activity at human BRS3 expressed in human HEK293AEQ cells measured for 10 mins by aequorin bioluminescence assay relative to dY-peptide. The data set is classed as functional, cell-based. In outline:
(§1)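 Same aequorin read-out in HEK293AEQ cells expressing human or mouse BRS3. Compounds were titrated in ECB buffer with 0.5% DMSO final, and coelenterazine-loaded cells were injected. Luminescence was integrated over 10 min. The value is maximal activation expressed as a percentage of the maximal response to dY-peptide.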

Data set [4] addresses T3, Bombesin receptor subtype-3 (Mus musculus, UniProt O54798).
T3 sequence (O54798 whole entry): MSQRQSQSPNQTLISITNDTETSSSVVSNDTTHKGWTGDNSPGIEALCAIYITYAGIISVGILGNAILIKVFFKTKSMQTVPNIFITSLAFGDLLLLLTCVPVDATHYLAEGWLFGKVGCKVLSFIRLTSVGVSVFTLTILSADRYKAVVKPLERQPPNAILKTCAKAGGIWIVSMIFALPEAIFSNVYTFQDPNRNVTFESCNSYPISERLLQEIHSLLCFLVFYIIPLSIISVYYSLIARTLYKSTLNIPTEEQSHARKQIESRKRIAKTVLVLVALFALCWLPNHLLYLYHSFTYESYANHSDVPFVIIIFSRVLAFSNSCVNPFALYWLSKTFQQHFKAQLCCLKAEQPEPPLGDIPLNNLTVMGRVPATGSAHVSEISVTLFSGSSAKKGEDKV
As to the kind of experiment: Agonist activity at mouse BRS3 expressed in human HEK293AEQ cells measured for 10 mins by aequorin bioluminescence assay. It is filed as functional, cell-based.

Data set [5] has as its target T4, Bombesin receptor subtype-3 (Mus musculus) (UniProt O54798).
T4 sequence (whole entry): T3 sequence (O54798 whole entry)
The data set is described as follows: Agonist activity at mouse BRS3 expressed in human HEK293AEQ cells measured for 10 mins by aequorin bioluminescence assay relative to dY-peptide. It is filed as functional, cell-based. Put shortly:
as §1

Data set [6] is described as follows: Plasma clearance in Sprague-Dawley rat at 0.5 mg/kg, iv. Further details: dose 0.5 mg/kg, route intravenous. The data set is classed as ADME, organism-based. Put shortly: (§2)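 Sprague Dawley rats received 0.5 mg/kg iv. Plasma clearance and half-life were calculated from the plasma profile.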
Data set [7] can be described thus: Half life in Sprague-Dawley rat at 0.5 mg/kg, iv. The data set is classed as ADME, organism-based. Details: dose 0.5 mg/kg, route intravenous. Conditions: in vivo. Put shortly: as §2
Another data set relates to Rattus norvegicus. As to the kind of experiment: Dose normalized AUC in Sprague-Dawley rat at 1 mg/kg, po. Conditions: in vivo. Details: dose 1 mg/kg, route oral. The data set is classed as ADME, organism-based. In outline:
(§3)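 Sprague Dawley rats were dosed 1 mg/kg po. Dose-normalized oral AUC and oral bioavailability were calculated.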

The nature of data set [8]: Oral bioavailability in Sprague-Dawley rat at 1 mg/kg. Conditions: in vivo. It is filed as ADME, organism-based. In outline: as §3
Data set [9] can be described thus: Half life of the compound in ethanol at 60 degC by CD spectroscopy. It is filed as physicochemical.

For the compound `NC(=O)C1(c2cccc3c2N(S(=O)(=O)c2ccc(OC(F)(F)F)cc2)Cc2ccc(C(F)(F)F)nc2N3)CCC1`, the half-maximal inhibitory concentration (IC50) in data set [1] was 0.5 nM. Further, the 50% effective concentration (EC50) is 21 nM in data set [2] and 22 nM in [4]. The values for the Activity in data set [3] and in [5] were 95% and 100%, respectively. Further, the clearance in [6] stood at 31 mL/min/kg. In addition, the values for the half-life in data set [7] and in data set [9] were 0.8 h and above 250 h, respectively. In the data set on Rattus norvegicus, the AUC/dose was found to be 0.3 µM·kg·h/mg. In [8], this compound came in with a bioavailability of 32%.

On to `CC(C)(O)c1nc(C2(c3cccc4c3N(S(=O)(=O)c3ccc(OC(F)(F)F)cc3)Cc3ccc(C(F)(F)F)nc3N4)CCC2)no1`, for which, in [1], the IC50 was 0.6 nM. Moreover, the EC50 in data set [2] was 82 nM; in [4], 76 nM. In addition, the figures for the Activity in data set [3] and in data set [5] were 97% and 99%, respectively. This compound displayed a clearance in data set [6] of 21 mL/min/kg. In addition, the half-life in data set [7] is 2.9 h; in data set [9], above 250 h. The same compound displayed an AUC/dose in the data set with Rattus norvegicus of 0.6 µM·kg·h/mg. For the same compound, the bioavailability in data set [8] stood at 49%.

`CC(C)(O)c1nc(-c2cccc3c2N(S(=O)(=O)c2ccc(OC(F)(F)F)cc2)Cc2ccc(C(F)(F)F)nc2N3)no1` yielded an IC50 in data set [1] of 3.6 nM. The values for the EC50 in data set [2] and in data set [4] were 73 nM and 130 nM, respectively. In data set [3], this compound showed an Activity of 106%. In data set [6], this compound gave a clearance of 16 mL/min/kg. Further, the half-life in data set [7] was 11 h; in data set [9], 2.2 h. This compound returned an AUC/dose with Rattus norvegicus of 1.6 µM·kg·h/mg. In addition, the bioavailability in [8] turned out to be 93%.

Regarding `CC(C)(C(N)=O)c1cccc2c1N(S(=O)(=O)c1ccc(OC(F)(F)F)cc1)Cc1ccc(C(F)(F)F)nc1N2`, the IC50 in [1] is 0.5 nM. For the same compound, the EC50 is 26 nM in data set [2] and 27 nM in [4]. Besides, the figures for the Activity in data set [3] and in data set [5] were 90% and 98%, respectively. The compound also had a clearance in [6] of 33 mL/min/kg. The compound further had a half-life in data set [7] of 1.6 h. In the data set on Rattus norvegicus, this compound yielded an AUC/dose of 0.3 µM·kg·h/mg. The bioavailability in [8] was 31%.

`CC(C)(O)c1nc(C(C)(C)c2cccc3c2N(S(=O)(=O)c2ccc(OC(F)(F)F)cc2)Cc2ccc(C(F)(F)F)nc2N3)no1` yielded an IC50 in data set [1] of 1.4 nM. The half-maximal effective concentration (EC50) stood at 64 nM in [2] and 67 nM in data set [4]. Also, the Activity in [3] was 97%; in data set [5], 105%. Further, the clearance in [6] stood at 12 mL/min/kg. Moreover, the results for the half-life in [7] and in [9] were 3.1 h and above 250 h, respectively. The compound further showed an AUC/dose with Rattus norvegicus of 2.6 µM·kg·h/mg. The compound also had a bioavailability in [8] of 100%.

As for `CNC(=O)C1(c2cccc3c2N(S(=O)(=O)c2ccc(OC(F)(F)F)cc2)Cc2ccc(C(F)(F)F)nc2N3)CCC1`, in data set [1], the IC50 is 2.1 nM. Besides, the figures for the EC50 in data set [2] and in [4] were 15 nM and 22 nM, respectively. In addition, the Activity in [3] came to 106%; in data set [5], 112%. This compound had a clearance in data set [6] of 25 mL/min/kg. In [7], this compound gave a half-life of 1.7 h. This compound gave an AUC/dose in the data set with Rattus norvegicus of 0.69 µM·kg·h/mg. In data set [8], this compound yielded a bioavailability of 60%.
